Compound activity (PubChem BioAssay)
TAAR1 antag: human TAAR1 antagonism; Q96RJ0; CHO RD-HGA16 TAAR1, Fluo-8 calcium fluorescence, antagonist; inhibition, % at 3 µM; 360,000 tested, 1.5% active; AID 624466;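 active = inhibition above a per-plate cutoff, the mean inhibition of test compounds on that plate plus 3 SD, cut at about 49% in these data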;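 note: 0% = DMSO plus EC80 beta-PEA response and 100% = DMSO alone without agonist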
Target sequence (Q96RJ0 whole entry, looked up): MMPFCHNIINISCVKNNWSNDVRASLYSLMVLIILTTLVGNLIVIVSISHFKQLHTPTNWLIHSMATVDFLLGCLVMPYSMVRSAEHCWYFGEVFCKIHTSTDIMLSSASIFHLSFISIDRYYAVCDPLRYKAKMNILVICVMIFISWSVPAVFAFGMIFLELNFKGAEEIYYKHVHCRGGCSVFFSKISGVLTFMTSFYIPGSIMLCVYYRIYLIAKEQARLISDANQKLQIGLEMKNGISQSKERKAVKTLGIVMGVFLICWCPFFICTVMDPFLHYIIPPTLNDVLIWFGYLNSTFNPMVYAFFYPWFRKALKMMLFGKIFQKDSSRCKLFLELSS
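System: CHO RD-HGA16 cells bearing hTAAR1. Reagent: EC80 β-phenethylamine stimulus. Schedule: seeding 17-24 h prior, 75-min 37 °C, 30-min RT dye loading. Signal: Fluo-8 intracellular calcium dye fluorescence, real-time kinetic reads. Read-out: % inhibition from peak post-agonist over basal fluorescence ratio. Benchmarks: vehicle wells and EC80 agonist wells. Replicates: n of 1.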
MPTP block: blocks calcium-induced mitochondrial swelling; isolated mouse mitochondria, Ca2+ swelling absorbance, 30 min; inhibition, % at 10 µM; 360,000 tested, 1.4% active;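 active = inhibition of 50% or more, scaled per plate between neutral and stimulator controls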;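 note: 0% = DMSO wells given calcium and 100% = 1 mM EGTA wells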
TAAR1 agonist: agonists of human TAAR1; CHO RD-HGA16 TAAR1, Fluo-8 calcium fluorescence; vehicle wells 0%, saturating PEA agonist 100%; activation, % at 3 µM; 360,000 tested, 0.99% active; AID 624467;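 active = activation above the mean activation of all test compounds in the run plus 3 SD, cut at about 38% in these data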
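Benchmarks: low control DMSO, high control PEA (EC100); System: CHO RD-HGA16 cells carrying human TAAR1 plus Gα16; Detection: Fluo-8 fluorescence, 5 s baseline then 140 s kinetic read; Schedule: 17-24 h plating, Fluo-8 75 min 37 °C, 30 min RT; Read-out basis: % activation from peak over basal fluorescence ratio, DMSO-to-PEA scaled.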
DAGLB inhibitor: diacylglycerol lipase beta (human) inhibition; Q8NCG7; HEK293T DAGLB membrane lysate, EnzChek fluorogenic substrate; inhibition, % at 5.17 µM; 340,000 tested, 0.059% active; in the data active = inhibition above about 34%;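 note: 0% = enzyme with vehicle and 100% = wells lacking enzyme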
GPR7 antag: antagonists of human GPR7 (neuropeptides B/W receptor 1) | P48145 | 290,000 tested, 1.1% active | inhibition, % at 4.4 µM | GPR7-expressing cells, fluorescence antagonist assay; in the data active = inhibition above about 16%, passing the limit was not always enough;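 note: cells stimulated with the agonist NPW; 0% = agonist with vehicle and 100% = vehicle without agonist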
Target sequence (P48145 whole entry, looked up): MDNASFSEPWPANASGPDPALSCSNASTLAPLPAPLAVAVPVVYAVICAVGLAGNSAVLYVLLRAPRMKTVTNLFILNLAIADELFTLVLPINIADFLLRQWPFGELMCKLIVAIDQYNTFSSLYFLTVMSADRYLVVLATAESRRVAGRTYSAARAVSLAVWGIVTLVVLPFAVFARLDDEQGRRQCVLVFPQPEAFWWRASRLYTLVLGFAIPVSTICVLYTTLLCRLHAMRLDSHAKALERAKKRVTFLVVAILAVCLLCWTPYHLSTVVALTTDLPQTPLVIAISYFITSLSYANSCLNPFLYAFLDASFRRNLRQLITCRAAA
TAAR1 ag conf: human TAAR1 agonism, confirmed; shares compounds with TAAR1 agonist; CHO RD-HGA16 TAAR1, Fluo-8 calcium fluorescence; scaled: DMSO 0%, maximal phenethylamine 100%; activation, % at 3 µM; 2,400 tested, 82% active; AID 651783;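 active = activation above a cutoff set at the run's mean compound activation plus 3 SD, cut at about 39% in these data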
Ga16 nonsel ag: nonselective agonism, TAAR1 counter-screen; shares compounds with TAAR1 agonist; AID 651787; 2,400 tested, 50% active; activation, % at 3 µM; CHO-Ga16 parental, Fluo-8 calcium fluorescence; normalized to maximal ATP response, DMSO zero;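 active = activation above the run cutoff, the mean activation over all tested wells plus 3 SD, cut at about 12% in these data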;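 note: 0% = DMSO wells and 100% = maximal ATP response on the peak over basal ratio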
TAAR1 desens: counter-screen for human TAAR1 agonists: agonists that desensitize TAAR1; shares compounds with TAAR1 agonist; CHO RD-HGA16 hTAAR1, Fluo-8 calcium, beta-PEA response inhibition; inhibition, % at 3 µM; 2,400 tested, 46% active; AID 651951;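 active = inhibition above the run cutoff, the mean inhibition of all test compounds plus 3 SD, cut at about 49% in these data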;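 note: beta-PEA stimulus applied at its EC80; loss of beta-PEA calcium signal after compound pretreatment read as receptor desensitization; 0% = DMSO with beta-PEA at EC80 and 100% = DMSO alone without agonist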
Ga16 nonsel ant: counter-screen for TAAR1 agonists: nonselective Ga16 antagonists; inhibition, % at 3 µM; CHO-Ga16 ATP-induced calcium, Fluo-8 fluorescence; shares compounds with TAAR1 agonist; AID 651952; 2,400 tested, 39% active;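 active = inhibition above the plate's mean compound inhibition plus 3 SD, computed per plate, cut at about 22% in these data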;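 note: 0% = EC80 ATP with DMSO and 100% = DMSO wells without ATP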
* marks the source's active call; other numbers are inactive results; . = no result shown; ! = not active in a repeat. Shown are actives, neighbours in structure and some others; about 4% of the full set was active somewhere.

SMILES | TAAR1 antag | MPTP block | TAAR1 agonist | DAGLB inhibitor | GPR7 antag | TAAR1 ag conf | Ga16 nonsel ag | TAAR1 desens | Ga16 nonsel ant
Fc1ccccc1C1CCN(Cc2nc(CC3CC3)no2)C1 (centres undefined) | -8 | 2 | 48* | -7 | 10 | 62* | 3 | -3 | 2
COc1ccc(C(C(=O)NCC2CCCO2)N(Cc2ccccc2)C(=O)c2snc(C(N)=O)c2N)cc1OC (centres undefined) | 21 | -1 | 12 | -2 | -8 | . | . | . | .
COc1ccc(CNCCC(c2ccccc2)C2CCOC(C)(C)C2)cc1 (centres undefined) | -15 | 13 | 4 | -3 | 16 | . | . | . | .
O=C(Cn1cnc2c(NCc3ccccc3)ncnc21)N1CCN(c2ccccn2)CC1 | 0 | -1 | 4 | 3 | . | . | . | . | .
Nc1ccc2c3c(cccc13)C(=O)N(c1ccccc1)C2=O | 85* | -1 | 403* | -201 | 19 | 176* | 147* | 53* | 50*
COc1ccccc1N1CCN(Cc2cn[nH]c2-c2ccc(F)cc2)CC1 | 0 | 1 | 121* | -5 | 8 | 123* | 80* | 48 | 6
COc1ccc(-c2csc(C(C)(O)c3cccnc3)n2)cc1 (centres undefined) | 24 | 2 | 0 | . | . | . | . | . | .
COC(=O)c1ccc(NC(=S)NCCc2ccccc2)cc1 | 54* | 5 | 73* | -9 | 5 | 82* | 12* | 77* | 28*
Cc1ccc(NC(=O)COc2ccc(/C=N/NC(=O)CSCc3ccccc3)cc2)cc1 | 18 | -1 | 11 | 1 | 16 | . | . | . | .
CC(C(=O)Nc1ccccc1Cl)c1ccc([N+](=O)[O-])cc1 (centres undefined) | 0 | 2 | 19 | 1 | -3 | . | . | . | .
CCCC1=NN2C(=N)/C(=C\c3cc(C)n(Cc4ccccc4)c3C)C(=O)N=C2S1 | 101* | 32 | 117* | -2 | -7 | 111* | 96* | 106* | 100*
O=C1CCC[C@@H]2C=C[C@H](c3ccc(Br)cc3)[C@H]3CCN1[C@@H]32 | 6 | -1 | 5 | . | . | . | . | . | .
O=C(NCc1ccccc1)C1C(c2ccc3c(c2)OCO3)=Nc2ccccc2N1C(=O)c1cccc2ccccc12 (centres undefined) | -16 | 1 | 2 | . | . | . | . | . | .
O=c1c2ccc(Cl)cc2nc(-c2cccc(C(F)(F)F)c2)n1O | 2 | -1 | 52* | 1 | 10 | 22 | 32* | 8 | 11
CC(C)(C)C(=O)Nc1sc2c(c1C#N)CCC2 | 7 | 1 | -2 | 2 | -1 | . | . | . | .
CCN(CCn1cccn1)C(=O)CC1C(=O)NCCN1CCc1ccccc1 (centres undefined) | 30 | 0 | 78* | 0 | -15 | 93* | 2 | 82* | 2
COc1cc(NC(=O)c2sc3ncn(CC(=O)N4CCCCC4C)c(=O)c3c2C)cc(OC)c1OC (centres undefined) | -5 | 1 | 3 | 2 | . | . | . | . | .
COc1ccc(C(C)=O)cc1CSC(=S)N1CCSCC1 | 18 | . | 0 | . | . | . | . | . | .
O=C(N/N=C\c1c(O)ccc2ccccc12)c1cncc(Br)c1 | 59* | 34 | 121* | -9 | 29 | 72* | 90* | 52* | 58*
CC(O)CC(=O)OC[C@]12CC[C@H]3[C@@](C)(CC[C@H]4C(C)(C)CCC[C@]34C)[C@@H]1CC(C1=CC(=O)OC1O)O2 (some centres undefined) | 27 | 1 | 4 | . | . | . | . | . | .
CCOC(=O)C(NC(C)=O)(OCc1ccc(F)cc1)C(F)(F)F (centres undefined) | 0 | 0 | 2 | -3 | -5 | . | . | . | .
Cc1ccccc1OCC(O)COc1ccccc1C | 1 | 0 | -1 | -7 | . | . | . | . | .
CCCc1cc(=O)oc2c3c(cc(OCC(=O)N[C@@H](C)C(=O)O)c12)OC(C)(C)CC3 | -12 | 0 | 2 | -1 | -3 | . | . | . | .
CCn1c(CSc2nc(C)cc(C)n2)nnc1SCC(=O)Nc1nc(-c2ccccc2)cs1 | 45 | -1 | 59* | -2 | 8 | 65* | 32* | 44 | 33*
CN1OC[C@@H]2CN(C(=O)C3CCCCC3)[C@H](c3ccc(N4CCCCC4)cc3)C[C@@H]21 | -12 | . | -1 | . | . | . | . | . | .
SMILES | TAAR1 antag | MPTP block | TAAR1 agonist | DAGLB inhibitor | GPR7 antag | TAAR1 ag conf | Ga16 nonsel ag | TAAR1 desens | Ga16 nonsel ant
Cc1ccc(S(=O)(=O)NC(=O)NCCc2ccccc2)cc1 | 18 | 1 | 71* | 3 | -11 | 81* | 0 | 37 | 13
CC(C)C[C@H]1CN=C(Nc2ccccc2)N1CCC(C)c1ccccc1 (some centres undefined) | 7 | 7 | 21 | 1 | . | . | . | . | .
Cc1cccc(/C=N\Nc2cn[nH]c(=O)c2Cl)c1 | 70* | 0 | 53* | 0 | 1 | 88* | -2 | 72* | 0
COC(=O)[C@]12C[C@H](CC(=O)NCCc3ccccc3OC)C(=O)N(Cc3ccccc3)C1=C[C@H](C(C)(C)C)O[C@@H]2C | 54* | . | 65* | . | . | 80* | 4 | 53* | 6
O=C(COC(=O)CCC1CCCC1)Nc1ccc(Cl)cn1 | 24 | -1 | 46* | -4 | -11 | 1 | 0 | 9 | 15
Cc1ccc(NC(=O)N2CCc3ccccc3C2)cc1 | 8 | -3 | 68* | -4 | 2 | 43* | 1 | 5 | 1
CCOc1ccc(-c2c(C(=O)N/N=C/c3cccs3)nnn2-c2nonc2N)cc1 | 21 | -1 | 96* | 2 | -12 | 127* | 80* | 60* | 32*
O=Cc1ccc(Oc2cc(-c3ccccc3)nc(-c3ccccc3)n2)cc1 | -16 | -29 | 7 | -10 | -8 | . | . | . | .
O=C(NCC1CCN(C(=O)C(=O)c2cc3ccccc3o2)CC1)c1ccncc1 | -8 | . | 2 | . | . | . | . | . | .
CCCCc1c(-c2ccccc2OC)ncn1Cc1ccc(OC)c(Cl)c1 | -6 | . | 6 | . | . | . | . | . | .
c1ccc(CCNCc2cccs2)nc1 | -19 | 1 | 52* | 0 | . | 66* | 0 | 28 | 8
CCOC(=O)c1c(S(=O)(=O)NCCc2cccs2)c(C)n(C)c1C | -32 | -1 | 55* | -2 | -2 | 7 | 2 | 7 | 6
Cc1ccc(C(=O)Nc2ccc(Br)cc2)cc1S(=O)(=O)Nc1ccccn1 | 0 | 3 | 66* | 2 | -11 | 10 | 5 | 6 | 15
N#Cc1ccc(S(=O)(=O)N2CCN(Cc3cccs3)CC2)cc1 | -6 | -1 | 2 | -2 | . | . | . | . | .
